This passage reports cytotoxicity results from ChEMBL document CHEMBL4513216, “Probing the Open Global Health Chemical Diversity Library for Multistage-Active Starting Points for Next-Generation Antimalarials” (ACS Infect Dis, 2020).

The data set is described as follows: Toxicity liver stage against HepG2, at 10uM. In kind it is cell-based. On the set-up: test concentration 10 uM, cell line HepG2-A16-CD81EGFP. The settings on record: human, HepG2-A16-CD81EGFP cells; read-out: INHIBITION
The procedure, abridged: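 Uninfected HepG2-A16-CD81EGFP cells, 3 × 10^3 per well, 1536-well, plated on prespotted compound at 10 μM final, parasite-free screening media added to match infected plates; puromycin 10 μM positive, DMSO 0.5% negative; run in parallel with 48 h PbLuc assay at 37 °C, 5% CO2; viability by CellTiter-Glo luminescence, normalized to controls.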

As to `Cc1ccc(N2CC[C@@]3(O)CCN(S(C)(=O)=O)C[C@H]3C2)nn1`, the cytotoxicity at 10 µM was found to be 7.99%. As to `COCc1cccc(S(=O)(=O)Nc2ncc(C)s2)c1`, the cytotoxicity at 10 µM is -8.13%. For `CC(Cn1ccnc1)NS(=O)(=O)c1ccc(C#N)c(Cl)c1` (stereo not given), the cytotoxicity at 10 µM was -9.97%. Turning to `CCCNC(=O)N1CCC(c2nnc(Cn3cccn3)n2C2CC2)CC1`, the cytotoxicity at 10 µM is -7.92%. For the molecule `Cc1cnn(CC2CCCCN2Cc2c(C)noc2C)c1` (stereo not given), the cytotoxicity at 10 µM is -11.2%. The same measure for `Cc1cccc(N2CCN(CCS(=O)(=O)c3ccc(Br)cc3)CC2)c1C`: 21.9%. As for `Cc1nn(C)c2nc(NCCOCCO)sc12`, the cytotoxicity at 10 µM was -5%. With `CC(=O)N1CCN([C@@H]2CC[C@@H](NC(=O)c3cc(C)cs3)[C@H]2O)CC1`, the cytotoxicity at 10 µM worked out at 6.02%.

With `C[S+]([O-])CCNCc1ccc(OCc2cscn2)cc1` (stereo not given), the cytotoxicity at 10 µM was -138%. Take `O=C(c1csc(-c2ccc(C(F)(F)F)cc2)n1)N1CCCNCC1`: the cytotoxicity at 10 µM is 6.24%. For the molecule `CC(C)C[C@H](NC(=O)Cn1ccc2c(Cl)cccc21)C(=O)O`, the cytotoxicity at 10 µM was determined as 5.19%. With `Cc1[nH]ccc1C(=O)N1CCOCC12CCCC2`, the cytotoxicity at 10 µM stood at 4.14%. The same measure for `CCN1C[C@H]2C3(CCN(C(=O)NC(C)C)CC3)CC[C@@]2(C(=O)NC)C1`: -106%; for `CSc1ncccc1C(=O)N(C)CCc1scnc1C`: 4.23%; for `COCc1ccccc1C(=O)NS(=O)(=O)c1ccc2c(c1)CCC(=O)N2`: -1.74%. Consider `CN(C)S(=O)(=O)c1ccc(CN2CCCC2c2ccsc2)o1` (stereo not given), for which the cytotoxicity at 10 µM was -8.72%.

`CN(C(=O)NCCN1CCOCC1)C1CCN(c2ccccc2)C1=O` (stereo not given): the cytotoxicity at 10 µM is -11.6%. For `O=C(CCC1CCCN(C(=O)CCN2CCCCO2)C1)N1CCCC1` (stereo not given), the cytotoxicity at 10 µM is 2.11%. For the molecule `COc1cccc(COC(C)C(=O)NC2CCN(CC(N)=O)CC2)c1` (stereo not given), the cytotoxicity at 10 µM amounted to 0.234%.

As for `N[C@H]1CN(CCCOc2ccccc2)C[C@@H]1C1CC1`, the cytotoxicity at 10 µM is 0.147%.

`Cc1nccc(-c2cccc(NCC(=O)N3CCNC(=O)C3)c2)n1`: the cytotoxicity at 10 µM was -0.797%. Consider `O=C1COC2(CCN(c3ncccn3)CC2)CN1Cc1ccccn1`, for which the cytotoxicity at 10 µM amounted to 2.4%.

As for `CCN(CC1CCOC1)C(=O)c1ccn(-c2cc(C)ccc2OC)n1` (stereo not given), the cytotoxicity at 10 µM came out at 6.16%. `Cc1cc(C(=O)N(C)S(C)(=O)=O)ccc1F`: the cytotoxicity at 10 µM was -38.4%.

For `NCc1n[nH]c(-c2ccc(Br)cc2)n1`, the cytotoxicity at 10 µM worked out at 19.7%. In the case of `O=C1NC2(CCc3ccccc31)CCN(C(=O)c1ccncc1)C2` (stereo not given), the cytotoxicity at 10 µM was 0.84%. As to `O=C(CN1CCc2ccccc2C1)NCc1cc2n(n1)CCCNC2`, the cytotoxicity at 10 µM turned out to be 2.22%. On to `O=C(c1cccnc1)N1CCc2c(nc(N3CCCC3)[nH]c2=O)C1`, for which the cytotoxicity at 10 µM came to 4.51%. Regarding `CCn1cc(CN(C)S(=O)(=O)c2ccccc2)cn1`, the cytotoxicity at 10 µM was 11.9%. In the case of `CCN(c1ccsc1C(=O)N1CCSCC1)S(=O)(=O)c1ccc(Cl)cc1`, the cytotoxicity at 10 µM stood at 14.5%. Then `CCOc1ccccc1C(=O)Nc1cccc(C[S+](C)[O-])c1C` (stereo not given), with -4.35%; and `COc1ccc(-c2noc(CN3CCOCC3C)n2)cc1OC` (stereo not given), with -7.3%; and `c1csc(CN2CCn3c(Cn4cncn4)cnc3C2)n1`, with -5.97%. As for `CCN1CCN(C(=O)c2cc(-c3ccc(C)o3)n[nH]2)[C@H]2CS(=O)(=O)C[C@H]21`, the cytotoxicity at 10 µM was -4.25%. For the molecule `COCCOCCNC(=O)c1cccc(Cn2nc(C)cc2C)c1`, the cytotoxicity at 10 µM is 17.6%. On to `Nc1cc(CCC2CN(Cc3ccc(C(=O)O)cc3)CCO2)ccn1` (stereo not given), for which the cytotoxicity at 10 µM was 6.98%. For the molecule `CC(Nc1cccc2c1OCCO2)C(=O)Nc1ccc(S(N)(=O)=O)cc1` (stereo not given), the cytotoxicity at 10 µM is -3.93%. Take `CCN(Cc1ccncc1)C1CCCN(Cc2ccc(F)cc2OC)C1` (stereo not given): the cytotoxicity at 10 µM was -3.73%. With `O=C1CC(c2cccs2)Cc2nc(O)c(C(=O)N3CCCC3)cc21` (stereo not given), the cytotoxicity at 10 µM was -3.96%. On to `Cc1noc(C)c1CCCNC(=O)C1CCN(C(=O)C2CC2)CC1`, for which the cytotoxicity at 10 µM worked out at 1.23%.

`CO[C@H]1CCN(C(=O)Cc2ccsc2)[C@@H]2CN(CC3CC3)C[C@H]12`: the cytotoxicity at 10 µM was 6.35%. Then `Nc1ncncc1-c1noc([C@@H]2CCCN2Cc2cccnc2)n1`, with -7.29%. The same measure for `Cc1cnc(NC(C)Cc2cccnc2)nc1N(C)C` (stereo not given): -4.03%; for `CC1=N[C@@]2(CC[C@@H]3CN(CC(C)C)C[C@@H]32)C(=O)N1C`: 3.5%. The same measure for `CN(CCO)Cc1nnc(C2CCN(C(=O)c3cccnc3)CC2)n1C`: 11.4%; for `CC(C)(C)C(O)CN1CCN(Cc2nccn2CC(F)(F)F)CC1` (stereo not given): 4.77%; for `CSc1c(CC(=O)O)n(C)c2ccccc12`: 3.79%. `COc1ccc(C(C)NCCc2ccc(NC(C)=O)cc2)c(OC)c1` (stereo not given): the cytotoxicity at 10 µM amounted to 4.49%. For the molecule `Cc1ccc(C(NC(=O)CC2CCN(C(C)C)CC2)C(=O)O)cc1` (stereo not given), the cytotoxicity at 10 µM is -9.99%. In the case of `CCc1n[nH]c(C2CN(CC(=O)NCCc3ccsc3)CCO2)n1` (stereo not given), the cytotoxicity at 10 µM was -11%. Regarding `CCCn1nnnc1CN(C)C(C)c1ccc(C)cc1` (stereo not given), the cytotoxicity at 10 µM was -3.21%. Take `Cc1cc(CN2CC[C@H]3[C@H]2CCN3S(C)(=O)=O)oc1C`: the cytotoxicity at 10 µM was -1.69%. For `Cc1ccc(-n2nnc(C(=O)NS(C)(=O)=O)c2C2CC2)cc1`, the cytotoxicity at 10 µM is -13.9%.

`COc1ccc(Cc2ncc3c(n2)CN(C(=O)CO)C3)cc1`: the cytotoxicity at 10 µM was determined as 0.624%.

Take `CCCc1nn(C2CCCN(C(C)C)C2=O)c(=O)o1` (stereo not given): the cytotoxicity at 10 µM is -6.11%.

Take `COc1ccc(C(=O)CCc2nc(C3CC3)no2)cc1`: the cytotoxicity at 10 µM was -2.31%. The same measure for `Cc1ncsc1CN1CCn2c(COCC3CC3)cnc2C1C` (stereo not given): -1.82%. As for `CCOc1ccc(NC(=O)NC2CCc3nc(C)nn3C2)cc1Cl` (stereo not given), the cytotoxicity at 10 µM was -3.81%.

Take `CCCc1cc(C(=O)NCCC2=CCCCC2)[nH]n1`: the cytotoxicity at 10 µM is -51.8%. `CO[C@@H]1CC[C@@H](NC(=O)c2ccc(OCCN3CCCC3)cc2)[C@H]1O`: the cytotoxicity at 10 µM is -3.83%. Turning to `CC(C)NC(=O)[C@@H]1CCO[C@@H]2CCN(c3ncccn3)C[C@H]21`, the cytotoxicity at 10 µM is -7.6%.

For the molecule `CCc1cc(N2CCC(NC3CCOCC3)CC2)nc(N(C)C)n1`, the cytotoxicity at 10 µM was -14.5%. In the case of `O=C([C@@H]1C[C@@H]2CCN(Cc3ccco3)C[C@H]2O1)N1CCCO1`, the cytotoxicity at 10 µM was 4.78%. Turning to `CCOc1ccc(CNCCCn2ccnc2)cc1Br`, the cytotoxicity at 10 µM was -6.81%. As to `COc1ccc(CNC(=O)c2ccc(=O)n(C)c2)cc1C`, the cytotoxicity at 10 µM worked out at 2.31%. The same measure for `Cc1ccc(C(CNCc2c[nH]nc2C)N(C)C)cc1` (stereo not given): 8.42%.

Take `O=C(CN1CCOc2ccccc2C1)N1Cc2cnn(CCO)c2C1`: the cytotoxicity at 10 µM is -3.24%. With `Cn1cnc2cc(C(=O)NS(=O)(=O)CC3CCCC3)ccc21`, the cytotoxicity at 10 µM was -3.2%. As for `COCCNC(=O)NC(C)COc1ccc(F)cc1F` (stereo not given), the cytotoxicity at 10 µM turned out to be 4.14%.

Regarding `Cc1ccn2ncc(C(=O)N3CCCC(c4cc(C)[nH]n4)C3)c2n1` (stereo not given), the cytotoxicity at 10 µM was -8.02%.

On to `CCCS(=O)(=O)NC1CCN(c2cccc(F)c2C#N)CC1`, for which the cytotoxicity at 10 µM is -5.6%. The same measure for `Cc1cc(C)nc(N2CC=C[C@@H]2C(=O)NCc2ccc3c(c2)OCO3)n1`: -8.49%. For `CN1CC(=O)N(c2cccnc2)CC12CCN(C(=O)c1cccnc1)C2` (stereo not given), the cytotoxicity at 10 µM is 2.25%. For the molecule `Cn1cccc1C(=O)N[C@@H]1CN(S(C)(=O)=O)[C@@H]2COC[C@@H]21`, the cytotoxicity at 10 µM is 14.1%. The same measure for `Cc1ccc(-c2cc(C(=O)NC(C)C(=O)N3CCCCC3)on2)cc1` (stereo not given): -7.17%; for `CCCS(=O)(=O)N1CCC2(CC1)CN(c1ccccn1)CCO2`: 6.66%; for `Cc1ccc(CCNc2nc(-c3ccncc3)nc3c2CCNCC3)o1`: -132%. On to `CN1N=C(C(=O)N2CCCCC2)S(=O)(=O)c2ccccc21`, for which the cytotoxicity at 10 µM is -183%. Regarding `COc1ccc2c(c1)C(=O)NC1(CC2)CCN(Cc2ccncc2)C1` (stereo not given), the cytotoxicity at 10 µM amounted to 3.44%.

Consider `CN(C)C(=O)CC1CC2(CCN(Cc3cccs3)CC2)c2ccccc21` (stereo not given), for which the cytotoxicity at 10 µM is -3.87%.

As to `O=C(O)[C@@H]1CN(C(=O)CN2CCCCCC2)C[C@H]1c1ccccc1`, the cytotoxicity at 10 µM stood at 4.97%. Then `CC(C)CN(Cc1ccc(O)c(C(=O)O)c1)Cc1cnn(C)c1`, with -3.86%; and `COc1cccc(N2CC3(CCN(c4ccc(C)nn4)C3)CC2=O)c1` (stereo not given), with 6.62%; and `Cc1nc(C(=O)N2C[C@@H]3CN(S(C)(=O)=O)CCO[C@@H]3C2)cs1`, with 1.98%. As to `N#CC1(C(=O)N2C[C@@H]3CC[C@H]2CN(Cc2cscn2)C3)CCOCC1`, the cytotoxicity at 10 µM was found to be 2.39%. Consider `N#CC1(NC(=O)COC(=O)Cn2cccn2)CCCC1`, for which the cytotoxicity at 10 µM stood at 8.89%.

As for `COC(=O)c1occc1Cn1cc(Br)cn1`, the cytotoxicity at 10 µM is -5.63%. Then `CCC1CN(C(=O)c2ccccc2N2CCOCC2)CCN1C(C)C` (stereo not given), with 7.72%; and `Cc1cc(C)cc(CN2CCC3(CC2)CC(Nc2ncccn2)CO3)c1` (stereo not given), with 5.39%; and `COc1cccc(CNCc2cccnc2)c1`, with -1.13%. For the molecule `CCc1nc2n(n1)CC(Nc1cc(C)nc3ncnn13)CC2` (stereo not given), the cytotoxicity at 10 µM is -9.91%. Regarding `O=C(CC1CC1)NCc1cn2c(n1)CN(C(=O)c1cccnc1)CC2`, the cytotoxicity at 10 µM is 1.03%. Regarding `Cn1cc(C2(C)CN(C(=O)Nc3ccccc3F)CCO2)cn1` (stereo not given), the cytotoxicity at 10 µM was -5.23%. Turning to `CCc1cnc(CN(C)C2CCN(CC3CCOCC3)C2)o1` (stereo not given), the cytotoxicity at 10 µM is -13.4%. In the case of `COCC[C@]1(O)CCN(c2ncc(Cl)cc2F)C[C@H]1C`, the cytotoxicity at 10 µM was 12.8%.
